Publication PMC9272583 (European Journal of Medicinal Chemistry, 2022)
Where two headings read alike, the source gives them in different places.

Experiments:
DENV serotype 2 protease = DENV serotype 2 protease (Dengue virus type 2, UniProt P29990); experiment: DENV2 reporter gene assay; assay type: cell-based; details: for inhibition at 12.5 µM: HeLa, 24 h, read-out: DENV2proHeLa % (12.5 μM)
Outline: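 Stable DENV2proHeLa cells (DMEM, 10% heat-inactivated FCS, antibiotics) were seeded at 2 x 10^4 per well, dosed at once and incubated 24 h at 37 °C. Cells were lysed 15 min at room temperature, then coelenterazine (2.75 μM in PBS) was injected and luciferase read for 5 s. Triplicates; % inhibition vs untreated control. EC50 from a 4-parameter fit after background subtraction (cell-free wells).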

DENV-2 protease = target: T1, DENV-2 protease (Dengue virus type 2, UniProt P29990); experiment: Compound stability against DENV-2 protease; details: 8 h of incubation in DENV assay buffer, HPLC
T1 sequence (P29990 1476-1653 limits assumed): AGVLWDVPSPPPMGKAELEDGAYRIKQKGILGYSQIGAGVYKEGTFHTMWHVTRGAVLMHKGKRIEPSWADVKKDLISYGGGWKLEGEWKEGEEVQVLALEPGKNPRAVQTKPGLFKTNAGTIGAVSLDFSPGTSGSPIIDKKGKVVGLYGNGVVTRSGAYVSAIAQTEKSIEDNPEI

[1] = Parallel artificial membrane permeability assay; assay type: in vitro ADME; details: PAMPA
DENV2proHeLa cells = experiment: Cytotoxicity in DENV2proHeLa cells; assay type: cell-based
Outline: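 HeLa cells stably carrying the DENV2 protease reporter, kept in DMEM with 10% heat-inactivated FCS, penicillin and streptomycin. Cells were seeded at 2 x 10^4 per well and given compound dilutions straight away. Plates ran in parallel with the reporter assay for 24 h at 37 °C. Viability was read by CellTiter-Blue, with each concentration in triplicate.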

DENV serotype 2 = details: DENV-2 titer reduction; cited from earlier work
SARS-CoV-2 M^pro [2] = target: T2, SARS-CoV-2 M^pro (Severe acute respiratory syndrome coronavirus 2, UniProt P0DTD1); experiment: SARS-CoV-2 Mpro fluorogenic; assay type: biochemical; details: for inhibition at 50 µM: 0.25 h, read-out: SARS-CoV-2 M^pro % (50 μM); for time dependent inhibition: 12.5 μM; for competitive binding (Cheng-Prusoff plots): increasing substrate concentration
SARS-CoV-2 M^pro [3] = target: T2, SARS-CoV-2 M^pro; experiment: SARS-CoV-2 Mpro mass adduct measurement; assay type: binding; details: ESI-TOF, 100 μM compound
Outline: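 Test compound (100 μM) was incubated with active recombinant Mpro (3 μM; bacterially expressed, Ni-NTA then size-exclusion purified) in 50 mM Tris-HCl pH 7.4, 100 mM NaCl, 20% v/v ethylene glycol, 0.0016% Brij 58. Analysis was by LC-ESI-TOF MS on a C18 column: water/acetonitrile with 0.1% formic acid, 10→95% B over 4 min, 0.3 mL/min. Negative mode, Na-formate external calibration.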

SARS-CoV-2 M^pro [4] = target: T2, SARS-CoV-2 M^pro; experiment: Compound stability against SARS-CoV-2 Mpro; details: 8 h of incubation in assay buffer, HPLC
SARS-CoV-2 M^pro [5] = target: T2, SARS-CoV-2 M^pro; experiment: SARS-CoV-2 Mpro Michaelis-Menten kinetics; assay type: biochemical; details: Michaelis-Menten plot
SARS-CoV-2 M^pro [6] = target: T2, SARS-CoV-2 M^pro; experiment: Dilution experiment; assay type: biochemical; details: preincubated 100 μM for 2 h, diluted to 3 μM
[7] = read-out: DENV2proHeLa EC50, reporter gene assay in HeLa cells

Sequence of DENV serotype 2 protease (P29990 1346-1475): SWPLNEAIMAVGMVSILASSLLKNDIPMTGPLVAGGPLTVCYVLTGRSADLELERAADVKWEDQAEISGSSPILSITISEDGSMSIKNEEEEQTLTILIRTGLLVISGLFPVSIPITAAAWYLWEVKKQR
Sequence of DENV serotype 2 protease (P29990 1476-2093): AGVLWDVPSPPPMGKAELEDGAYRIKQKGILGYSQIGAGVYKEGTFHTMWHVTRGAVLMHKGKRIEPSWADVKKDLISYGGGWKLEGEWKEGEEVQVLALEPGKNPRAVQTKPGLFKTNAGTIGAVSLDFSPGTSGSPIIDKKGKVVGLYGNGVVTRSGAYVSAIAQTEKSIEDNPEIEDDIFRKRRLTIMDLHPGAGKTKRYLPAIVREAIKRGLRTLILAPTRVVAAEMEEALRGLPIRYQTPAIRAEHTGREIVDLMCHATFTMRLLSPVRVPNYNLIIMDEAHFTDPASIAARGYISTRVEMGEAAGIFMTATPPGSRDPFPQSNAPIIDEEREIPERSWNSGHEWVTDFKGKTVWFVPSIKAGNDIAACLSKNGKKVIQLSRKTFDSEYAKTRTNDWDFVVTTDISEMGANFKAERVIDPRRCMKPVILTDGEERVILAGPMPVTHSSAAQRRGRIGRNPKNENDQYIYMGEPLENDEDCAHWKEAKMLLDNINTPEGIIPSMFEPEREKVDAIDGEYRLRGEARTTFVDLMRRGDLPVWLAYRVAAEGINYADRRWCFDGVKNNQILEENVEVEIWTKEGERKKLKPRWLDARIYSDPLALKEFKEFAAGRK

## O=C(Nc1ccc2c(c1)B(O)OC2)c1cccc(OCc2ccc(Cl)cc2)c1 [Compound 32, 3-((4-Chlorobenzyl)oxy)-N-(1-hydroxy-1,3-dihydrobenzo[c][1,2]oxaborol-6-yl)benzamide]
DENV serotype 2 protease
  EC50: 2.4 ± 0.2 µM
  inhibition at 12.5 µM: 83.6 ± 1.7%
DENV-2 protease
  stability against DENV-2 protease: no decrease in the compound AUC

## O=C(Nc1ccc2c(c1)B(O)OC2)c1ccc(OCc2ccc(Cl)cc2)cc1 [Compound 20, 4-((4-Chlorobenzyl)oxy)-N-(1-hydroxy-1,3-dihydrobenzo[c][1,2]oxaborol-6-yl)benzamide]
[1]
  passive membrane permeability (in words): passive permeability
DENV-2 protease
  stability against DENV-2 protease: no decrease in the compound AUC

## CCCCCC(=O)NC(C(=O)NCc1ccc(NC(=N)N)cc1)c1ccc(OCc2ccccc2)cc1 (centres unmarked) [NK-189, reference compound]
DENV serotype 2 protease; inhibitor 12.5 μM, reporter gene assay in HeLa cells
  DENV2proHeLa % (12.5 μM): 79.3 ± 9.7%
DENV serotype 2 protease; [7]
  EC50: 0.6 ± 0.1 µM
DENV2proHeLa cells
  CC50: > 50 µM
DENV serotype 2
  antiviral activity of the reference substance: 0.89 µM

## O=C(Nc1cccc(B(O)O)c1)c1cccc(OCc2ccccc2)c1 [Compound 26, (3-(3-(Benzyloxy)benzamido)phenyl)boronic acid]
[1]
  passive membrane permeability (in words): passive permeability

## O=C(Nc1ccc2c(c1)B(O)OC2)c1cccc(OCc2ccccc2)n1 [Compound 28, 6-(Benzyloxy)-N-(1-hydroxy-1,3-dihydrobenzo[c][1,2]oxaborol-6-yl)picolinamide]
SARS-CoV-2 M^pro [2]
  inhibition at 50 µM: 55.5 ± 7%
DENV serotype 2 protease
  inhibition at 12.5 µM: 85.2 ± 4.1%
DENV serotype 2 protease; [7]
  EC50: 2.5 ± 0.2 µM

## Cc1cccc(COc2cccc(C(=O)Nc3ccc4c(c3)B(O)OC4)c2)c1 [Compound 29, N-(1-Hydroxy-1,3-dihydrobenzo[c][1,2]oxaborol-6-yl)-3-((3-methylbenzyl)oxy)benzamide]
SARS-CoV-2 M^pro [2]
  inhibition at 50 µM: 45.7 ± 6.3%
DENV serotype 2 protease
  EC50: 1.1 ± 0.1 µM
  inhibition at 12.5 µM: 90 ± 0.9%

## N#Cc1ccc(COc2cccc(C(=O)Nc3ccc4c(c3)B(O)OC4)c2)cc1 [Compound 31, 3-((4-Cyanobenzyl)oxy)-N-(1-hydroxy-1,3-dihydrobenzo[c][1,2]oxaborol-6-yl)benzamide]
SARS-CoV-2 M^pro [2]
  inhibition at 50 µM: 31.7 ± 3.6%
DENV serotype 2 protease
  EC50: 4.1 ± 0.2 µM
  inhibition at 12.5 µM: 82.2 ± 3.7%
[1]
  passive membrane permeability (in words): passive permeability

## O=C(Nc1ccc2c(c1)B(O)OC2)c1cccc(OCC2CCCCC2)c1 [Compound 34, 3-(Cyclohexylmethoxy)-N-(1-hydroxy-1,3-dihydrobenzo[c][1,2]oxaborol-6-yl)benzamide]
DENV serotype 2 protease
  EC50: 3.4 ± 0.5 µM

## O=C(Nc1ccc2c(c1)B(O)OC2)c1ccccc1OCc1ccccc1 [Compound 17, 2-(Benzyloxy)-N-(1-hydroxy-1,3-dihydrobenzo[c][1,2]oxaborol-6-yl)benzamide]
[1]
  passive membrane permeability (in words): passive permeability

## CC(C)(C)NC(=O)N[C@H](C(=O)N1C[C@H]2[C@@H]([C@H]1C(=O)NC(CC1CCC1)C(=O)C(N)=O)C2(C)C)C(C)(C)C (some centres unmarked) [boceprevir]
SARS-CoV-2 M^pro [3]
  mass adducts with SARS-CoV-2 M^pro: adducts were found

## N=C(N)Nc1ccc(C(=O)Nc2ccc3c(c2)B(O)OC3)cc1 [Compound 8, 4-guanidino-N-(1-hydroxy-1,3-dihydrobenzo[c][1,2]oxaborol-6-yl)benzamide]
SARS-CoV-2 M^pro [2]
  Hill slope of dose-response curve: 1.14 ± 0.07
  time dependent inhibition: no significant increase or decrease
  competitive binding (Cheng-Prusoff plots): do not show competitive binding
SARS-CoV-2 M^pro [4]
  stability against SARS-CoV-2 M^pro: no cleavage

## O=C(Nc1ccc2c(c1)B(O)OC2)c1ccc(Oc2ccccc2)cc1 [Compound 15, N-(1-Hydroxy-1,3-dihydrobenzo[c][1,2]oxaborol-6-yl)-4-phenoxybenzamide]
[1]
  passive membrane permeability (in words): passive permeability
DENV-2 protease
  stability against DENV-2 protease: no decrease in the compound AUC

## O=C(Nc1cccc(C(=O)Nc2ccc3c(c2)B(O)OC3)c1)c1ccccc1 [Compound 23, 3-Benzamido-N-(1-hydroxy-1,3-dihydrobenzo[c][1,2]oxaborol-6-yl)benzamide]
SARS-CoV-2 M^pro [4]
  stability against SARS-CoV-2 M^pro: no cleavage

## COc1cccc(COc2cccc(C(=O)Nc3ccc4c(c3)B(O)OC4)c2)c1 [Compound 30, N-(1-Hydroxy-1,3-dihydrobenzo[c][1,2]oxaborol-6-yl)-3-((3-methoxybenzyl)oxy)benzamide]
SARS-CoV-2 M^pro [2]
  inhibition at 50 µM: 43.4 ± 9.1%
DENV serotype 2 protease
  EC50: 2.9 ± 0.3 µM
  inhibition at 12.5 µM: 80.4 ± 2%

## O=C(Nc1ccc2c(c1)B(O)OC2)c1cccc(OCc2ccccc2)c1 [Compound 18, 3-(Benzyloxy)-N-(1-hydroxy-1,3-dihydrobenzo[c][1,2]oxaborol-6-yl)benzamide]
SARS-CoV-2 M^pro [2]
  Hill slope of dose-response curve: 1.39 ± 0.16
  time dependent inhibition: no significant increase or decrease
  competitive binding (Cheng-Prusoff plots): do not show competitive binding
[1]
  passive membrane permeability (in words): passive permeability
SARS-CoV-2 M^pro [4]
  stability against SARS-CoV-2 M^pro: no cleavage
DENV-2 protease
  stability against DENV-2 protease: no decrease in the compound AUC
SARS-CoV-2 M^pro [5]
  inhibition mode: mixed inhibition mode
SARS-CoV-2 M^pro [6]
  reversibility of binding: reversible

## O=S(=O)(Nc1ccc2c(c1)B(O)OC2)c1ccc(Cl)cc1 [Compound 11, 4-Chloro-N-(1-hydroxy-1,3-dihydrobenzo[c][1,2]oxaborol-6-yl)benzenesulfonamide]
[1]
  passive membrane permeability (in words): passive permeability

## N=C(N)Nc1ccc2c(c1)B(O)OC2 [Compound 4, 1-(1-Hydroxy-1,3-dihydrobenzo[c][1,2]oxaborol-6-yl)guanidine]
SARS-CoV-2 M^pro [2]
  Hill slope of dose-response curve: 1.15 ± 0.07
[1]
  passive membrane permeability (in words): no permeability

## O=C(Nc1ccc2c(c1)B(O)OC2)c1cccc(OCc2c(Cl)cccc2Cl)c1 [Compound 33, 3-((2,6-Dichlorobenzyl)oxy)-N-(1-hydroxy-1,3-dihydrobenzo[c][1,2]oxaborol-6-yl)benzamide]
DENV serotype 2 protease
  inhibition at 12.5 µM: 85.6 ± 4.3%
DENV serotype 2 protease; [7]
  EC50: 0.54 ± 0.05 µM
[1]
  passive membrane permeability (in words): passive permeability
